Measured values published in PMC4964276 (The Biochemical journal, 2016).

Legend:
[1] = test system: D/D domain of RIIα (RIIα-D/D(1–44)); assay: Isothermal titration calorimetry; type: binding, human; settings: ITC, one-site model, 25 °C, pH 7.5; three independent measurements
How it was run: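 Run in 20 mM Hepes, pH 7.5, 150 mM NaCl at 25 °C. Cell held RIIα D/D domain at 20 μM, and the syringe held the test AKAP18β(43–83) peptide at 100 μM. There were 25–30 injections of 10–12 μl at 5–20 min intervals. Incremental heat per mole was fitted by non-linear least squares to a one-site model, and protein concentration was adjusted by the fit.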

RI subunits of PKA = settings: cited from earlier work

With “NGGEPDDAELVRLSKRLVENAVLKAVQQY LEETQ NKNKP GE [AKAP18β(43–83)]” the “n (sites)” value [1] was 0.98 sites.
For “SKIP: AKAP that preferentially or specifically binds RI”, the “Binding preference for RI, SKIP” value (RI subunits of PKA; ref [12],[13]) is listed as “preferentially or specifically bind RI”.
For “smAKAP: RI-specific AKAP, full-length [reference compound]”, the “Binding preference for RI, smAKAP” value (RI subunits of PKA; ref [14]) is listed as “preferentially or specifically bind RI”.
